The values below come from ChEMBL document CHEMBL3763062, “Conformational Analysis of the Host-Defense Peptides Pseudhymenochirin-1Pb and -2Pa and Design of Analogues with Insulin-Releasing Activities and Reduced Toxicities” (J Nat Prod, 2015).

Data set [1] can be described thus: Cytotoxicity against Swiss mouse RBC assessed as hemolytic activity […]. It is filed as cell-based. The conditions noted are these: Erythrocyte. The gist of the method:
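Erythrocytes came from male NIH Swiss mice and were exposed to peptides at 1.6 × 10⁻⁶ to […]. IC50 is the mean concentration producing 50% haemolysis.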
In general terms: Cellular ATP, detected with luciferase, serves as a proxy for viable cell number.

Data set [2] is described as follows: (§1) Induction of insulin release in rat BRIN-BD11 cells after 20 mins by radioimmunoassay in presence of 5.6 mM glucose. It is filed as functional. The conditions noted are these: BRIN-BD11, 20 min, read-out: MEC. The gist of the method:
(§2)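 BRIN-BD11 cells were seeded and allowed to attach overnight at 37 °C. They were then incubated 20 min at 37 °C with peptides (10⁻¹¹ to 3 × 10⁻⁶ M; n = 8) in KRB buffer with 5.6 mM glucose. Supernatant insulin was measured by radioimmunoassay, expressed as ng/10⁶ cells/20 min, and compared with 5.6 mM glucose alone.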

Data set [3] can be described thus: Induction of insulin release in rat BRIN-BD11 cells at 3 uM after 20 mins in presence of 5.6 mM glucose by radioimmunoassay relative to control. It is filed as functional. Put shortly: as §2
In the next data set the test system is MDA-MB-231. Description: Cytotoxicity against human MDA-MB-231 cells assessed as cell viability after 24 hrs by CellTiter-Glo luminescent assay. The conditions noted are these: MDA-MB-231, 24 h. It is filed as functional, cell-based. Put shortly: (§3)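 Human tumour lines and HUVEC were cultured at 37 °C in medium with antibiotics. Cells were seeded at 5 × 10³ cells/well and exposed to peptides (10⁻⁶–10⁻⁴ M) in triplicate for 24 h at 37 °C. Viability was read as ATP luminescence. IC50 is the mean concentration giving 50% cell death over at least three independent experiments.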

Another data set has as its system HT-29. Description: Cytotoxicity against human HT-29 cells assessed as cell viability after 24 hrs by CellTiter-Glo luminescent assay. It is filed as functional, cell-based. The settings on record: HT-29, 24 h. Put shortly: as §3
A further data set relates to HUVEC. The data set is described as follows: Cytotoxicity against human HUVEC cells assessed as cell viability after 24 hrs by CellTiter-Glo luminescent assay. It is filed as cell-based. Put shortly: as §3
The test system of a further data set is Escherichia coli. The data set is described as follows: Antibacterial activity against Escherichia coli ATCC 25922 by microdilution method. It is filed as functional. Put shortly: (§4)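 Reference ATCC strains tested. The MIC was determined by standard broth microdilution in three independent experiments.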
Another data set relates to Staphylococcus aureus. The data set is described as follows: Antibacterial activity against Staphylococcus aureus ATCC 25923 by microdilution method. It is filed as functional. The gist of the method: as §4
The nature of data set [4]: Cytotoxicity in rat BRIN-BD11 cells assessed as LDH release at 1 or 3 uM after 20 mins by CytoTox96 assay. The conditions noted are these: brin-bd11, 20 min. It is filed as cell-based. Put shortly:
(§5)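 BRIN-BD11 monolayers were exposed to peptides (10⁻¹¹ to 3 × 10⁻⁶ M; n = 6) for 20 min at 37 °C in KRB buffer with 5.6 mM glucose. LDH in the supernatant was quantified by a colorimetric kit and compared with 5.6 mM glucose alone.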
(LDH leaks from cells whose membrane has failed.)

For another data set, the system named is A549. The data set is described as follows: Cytotoxicity against human A549 cells assessed as cell viability after 24 hrs by CellTiter-Glo luminescent assay. It is filed as functional, cell-based. The settings on record: A549, 24 h. The gist of the method:
as §3

For data set [5], the system named is Staphylococcus epidermidis. The data set is described as follows: Antibacterial activity against Staphylococcus epidermidis ATCC 12228 by microdilution method. It is filed as functional. Put shortly: as §4
(Broth dilution looks for growth in wells or tubes with falling amounts of substance.)

The test system of a further data set is Pseudomonas aeruginosa. The data set is described as follows: Antibacterial activity against Pseudomonas aeruginosa ATCC 27853 by microdilution method. It is filed as functional. The gist of the method:
as §4

A short description of data set [6]: Cytotoxicity in rat BRIN-BD11 cells assessed as LDH release at >= 1 uM after 20 mins by CytoTox96 assay. It is filed as cell-based. The conditions noted are these: brin-bd11, 20 min. Put shortly:
as §5

A short description of data set [7]: Cytotoxicity in rat BRIN-BD11 cells assessed as LDH release at >1 uM after 20 mins by CytoTox96 assay. It is filed as cell-based. The conditions noted are these: brin-bd11, 20 min. The gist of the method: as §5
For a further data set, the system named is BRIN-BD11. The description is as §1. It is filed as functional. The gist of the method:
as §2

Data set [8] in a line: Induction of insulin release in rat BRIN-BD11 cells at […] after 20 mins measured per 10^6 cells by radioimmunoassay in presence of 5.6 mM glucose (reference value: 0.97 to 1.05 ng). It is filed as functional.

Broadly, the IC50 is the concentration that inhibits the measured activity by half. Broadly, the MIC is the smallest concentration in the dilution series that meets the test's criterion for growth inhibition. High values mean a need for much substance, low ones inhibition by little substance.

Converted amounts (≈) assume the structure as drawn. Residues, ends and D or L forms follow the SMILES beside them. Where only a bound is given, the exact number is not on record here.

On to `CC[C@H](C)[C@H](N)C(=O)N[C@@H](CCCCN)C(=O)N[C@H](C(=O)N1CCC[C@H]1C(=O)N[C@@H](CO)C(=O)N[C@@H](Cc1ccccc1)C(=O)N[C@@H](Cc1ccccc1)C(=O)N[C@H](CCCNC(=N)N)C(=O)N[C@@H](CC(N)=O)C(=O)N[C@H](C(=O)N[C@@H](CC(C)C)C(=O)N[C@@H](CCCCN)C(=O)N[C@@H](CCCCN)C(=O)N[C@H](C(=O)NCC(=O)N[C@@H](CCCCN)C(=O)N[C@@H](CCC(=O)O)C(=O)N[C@@H](C)C(=O)N[C@H](C(=O)N[C@@H](CO)C(=O)N[C@@H](CC(C)C)C(=O)N[C@H](C(=O)N[C@@H](C)C(=O)NCC(=O)N[C@@H](C)C(=O)N[C@@H](CC(C)C)C(=O)N[C@@H](CCCCN)C(=O)N[C@@H](CCC(N)=O)C(=O)N[C@@H](CO)C(=O)O)[C@@H](C)CC)C(C)C)C(C)C)[C@@H](C)CC)[C@@H](C)CC`, for which the IC50 in [1] was over 100 µM; in the data set on MDA-MB-231, 20 µM; in the data set on HT-29 it was 35 µM; in the data set with HUVEC, 27 µM; with A549, 7.2 µM. Also, in data set [2], the minimal effective concentration worked out at 0.0003 µM. Further, the Activity in data set [3] is recorded as 190%; in data set [4], “Non-toxic”. The MIC against Escherichia coli was found to be 2.5 µM (≈ 7.89 µg/mL); in the data set on Staphylococcus aureus, 80 µM (≈ 253 µg/mL); in data set [5], 40 µM (≈ 126 µg/mL); in the data set on Pseudomonas aeruginosa it was 10 µM (≈ 31.6 µg/mL).

With “H-GIFPIFAKLLGKVIKVASSLISKGRTK-OH [listing 1 of 2 here]”, in [2], the minimal effective concentration was determined as 0.001 µM.

Consider `CC[C@H](C)[C@H](N)C(=O)N[C@@H](CCCCN)C(=O)N[C@H](C(=O)N1CCC[C@H]1C(=O)N[C@@H](CO)C(=O)N[C@@H](Cc1ccccc1)C(=O)N[C@@H](Cc1ccccc1)C(=O)N[C@@H](CCCNC(=N)N)C(=O)N[C@@H](CC(N)=O)C(=O)N[C@H](C(=O)N[C@@H](CC(C)C)C(=O)N[C@@H](CCCCN)C(=O)N[C@@H](CCCCN)C(=O)N[C@H](C(=O)NCC(=O)N[C@@H](CCCCN)C(=O)N[C@H](CCCCN)C(=O)N[C@@H](C)C(=O)N[C@H](C(=O)N[C@@H](CO)C(=O)N[C@@H](CC(C)C)C(=O)N[C@H](C(=O)N[C@@H](C)C(=O)NCC(=O)N[C@@H](C)C(=O)N[C@@H](CC(C)C)C(=O)N[C@@H](CCCCN)C(=O)N[C@@H](CCC(N)=O)C(=O)N[C@@H](CO)C(=O)O)[C@@H](C)CC)C(C)C)C(C)C)[C@@H](C)CC)[C@@H](C)CC`, for which the Activity entry in data set [6] is recorded as “Toxic”. Moreover, the concentration for half-maximal inhibition (IC50) in data set [1] was found to be 19 µM; in the data set with MDA-MB-231, 3.6 µM; in the data set with HT-29, 11 µM; in the data set on HUVEC it was 5 µM; in the data set on A549, 2.1 µM. Further, the minimal effective concentration in data set [2] worked out at 0.0003 µM.

On to `CC[C@H](C)[C@H](NC(=O)CN)C(=O)N[C@@H](Cc1ccccc1)C(=O)N1CCC[C@H]1C(=O)N[C@H](C(=O)N[C@@H](Cc1ccccc1)C(=O)N[C@@H](C)C(=O)N[C@@H](CCCCN)C(=O)N[C@@H](CC(C)C)C(=O)N[C@@H](CC(C)C)C(=O)NCC(=O)N[C@@H](CCCCN)C(=O)N[C@H](C(=O)N[C@H](C(=O)N[C@@H](CCCCN)C(=O)N[C@H](C(=O)N[C@@H](C)C(=O)N[C@@H](CO)C(=O)N[C@@H](CO)C(=O)N[C@@H](CC(C)C)C(=O)N[C@H](C(=O)N[C@@H](CO)C(=O)N[C@@H](CCCCN)C(=O)NCC(=O)N[C@@H](CCCNC(=N)N)C(=O)NC(C(=O)N[C@@H](CCC(=O)O)C(=O)O)[C@@H](C)O)[C@@H](C)CC)C(C)C)[C@@H](C)CC)C(C)C)[C@@H](C)CC` (some centres not stated) (HELM PEPTIDE1{G.I.F.P.I.F.A.K.L.L.G.K.V.I.K.V.A.S.S.L.I.S.K.G.R.[C[C@@H](O)C(N[*:1])C(=O)[*:2]].E}$$$$V2.0), for which the IC50 is 7 µM in data set [1]; 6.2 µM in the data set on MDA-MB-231; 12 µM with HT-29; 68 µM with HUVEC; 6 µM with A549. In addition, the minimal effective concentration in data set [2] was determined as 0.0001 µM. For the same molecule, the figures for the Activity in [3] and in data set [7] were 700% and “Toxic”, respectively. For the same molecule, the minimal inhibitory concentration (MIC) in the data set on Escherichia coli turned out to be 80 µM (≈ 230 µg/mL); in the data set on Staphylococcus aureus, 5 µM (≈ 14.4 µg/mL); in [5], 5 µM (≈ 14.4 µg/mL); with Pseudomonas aeruginosa it was 80 µM (≈ 230 µg/mL).

Regarding `CC[C@H](C)[C@H](N)C(=O)N[C@@H](CCCCN)C(=O)N[C@H](C(=O)N1CCC[C@H]1C(=O)N[C@@H](CO)C(=O)N[C@@H](Cc1ccccc1)C(=O)N[C@@H](Cc1ccccc1)C(=O)N[C@@H](CCCNC(=N)N)C(=O)N[C@@H](CC(N)=O)C(=O)N[C@H](C(=O)N[C@@H](CC(C)C)C(=O)N[C@@H](CCCCN)C(=O)N[C@@H](CCCCN)C(=O)N[C@H](C(=O)NCC(=O)N[C@@H](CCCCN)C(=O)N[C@@H](CCC(=O)O)C(=O)N[C@@H](C)C(=O)N[C@H](C(=O)N[C@@H](CO)C(=O)N[C@@H](CC(C)C)C(=O)N[C@H](C(=O)N[C@@H](C)C(=O)NCC(=O)N[C@@H](C)C(=O)N[C@@H](CC(C)C)C(=O)N[C@@H](CCCCN)C(=O)N[C@@H](CCC(N)=O)C(=O)N[C@@H](CO)C(=O)O)[C@@H](C)CC)C(C)C)C(C)C)[C@@H](C)CC)[C@@H](C)CC`, the concentration for half-maximal inhibition (IC50) in data set [1] came to 30 µM; in the data set on MDA-MB-231, 6.6 µM; in the data set on HT-29, 9.5 µM; with HUVEC, 5.6 µM; in the data set on A549, 2.5 µM. The minimal effective concentration in data set [2] was found to be 0.0001 µM. Moreover, the Activity entry with BRIN-BD11 was “Dose-dependent effect”; in [3], 530%; in data set [7], “Toxic”. The minimal inhibitory concentration (MIC) against Escherichia coli was 10 µM (≈ 31.6 µg/mL); against Staphylococcus aureus, 5 µM (≈ 15.8 µg/mL); in data set [5], 2.5 µM (≈ 7.89 µg/mL); against Pseudomonas aeruginosa, 20 µM (≈ 63.1 µg/mL).

Take `C[C@H](N)C(=O)O` [ALANINE]: the Activity in data set [8] is on record as 4.2 ng.

Take “H-GIFPIFAKLLGKVIKVASSLISKGRTK-OH [listing 2 of 2 here]”: in [6], the Activity entry is on record as “Toxic”. Moreover, the IC50 in data set [1] is 4 µM; in the data set on MDA-MB-231 it was 4.3 µM; with HT-29, 5.6 µM; in the data set with HUVEC it was 5 µM; in the data set on A549 it was 2.5 µM.
